Screens deposited in PubChem BioAssay by several laboratories.
bCat nuc transl – alters nuclear translocation of beta-catenin in HeLa cells; immunofluorescence imaging; nuclear translocation activity, % at 5 µM; actives 0.3% (n = 190,000); AID 1665;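 active = nuclear translocation activity above 50% at 5 µM, with a well cell count of 50 or more; inconclusive = wells under 50 cells across six images, flagged as toxic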;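 note: per-cell ratio of nuclear to cytoplasmic median beta-catenin stain intensity; plate controls were DMSO negative control for no effect and GSK-3 inhibitor IX positive control for full effect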
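Assay system: human HeLa cells, native beta-catenin; doses: 5 µM primary, 0.02–20 µM confirmation; incubation: compound treatment 24 h, 37°C, 5% CO2; technique: fluorescence imaging of beta-catenin antibody stain plus DAPI; measure: % activation, nuclear-to-cytoplasmic median beta-catenin signal ratio per cell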
Dynein cargo inh – blocks dynein driven cargo transport along microtubules. z-score, hits read low. actives 0.47% (n = 220,000). 3617.4 mouse cells, GR-EGFP nuclear translocation imaging; test concentration mostly 20 µM; stimulated with dexamethasone, 1 µM; hits give low values. AID 1381;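 active = plate z-score of nuclear minus cytoplasmic receptor signal below a set negative limit, without overly bright fluorescence or cell loss, cut at about -3.5 in these data, passing the limit was not always enough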;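 note: z-score of nuclear minus cytoplasmic ring GR-EGFP intensity difference per well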
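Buffer or medium: Induction medium lacking tetracycline, stripped serum | Also added: Dexamethasone agonist, 1.0 µM final, for 30 min | Timing: 48 h induction, 1 h compound, 30 min dex at 37 °C | Detection: Formaldehyde fixation, Hoechst nuclear stain, 10x automated fluorescence imaging | Measure: Nuclear versus cytoplasmic GR-EGFP signal, averaged per well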
MT stabilizer – microtubule stabilizers in HeLa cells; HeLa tubulin immunostaining HCS, 24 h; share of cells brighter than vehicle mean+2SD; % tubulin-high responders, % at 10 µM; actives 0.83% (n = 200,000);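 active = plate Z-score above 3 for both tubulin-high and condensed-nucleus cell shares, with cell loss under 80%, at 10 µM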;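 note: anti alpha tubulin signal scored within the nucleus-defined area of each cell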
Lmaj promast – reduces viability of Leishmania major promastigotes. resazurin fluorescence viability. inhibition, % at 10 µM. actives 9% (n = 200,000); in the data active = inhibition above about 50%;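 note: promastigotes grown with compound for 44 hours at 28 °C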
HSV augment – HSV replication enhancement; HSV replication augmentation in cells, fold increase; maximum fold increase; actives 0.005% (n = 220,000); AID 1956; in the data active = maximum fold increase above about 1.5; inconclusive = no clear call, values can overlap the other calls; tested in PC3 cells
Lmaj promast 1uM – inhibitors of Leishmania major promastigote growth, repeat at 1 uM; shares compounds with Lmaj promast; L. major promastigote growth, resazurin fluorescence, 48 h; inhibition, % at 1 µM; actives 13% (n = 1,100); AID 1258;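 active = inhibition above about 50% in both repeat tests, limit read from the data; inconclusive = one repeat under the set limit, the other over it; inactive = both repeats under the set limit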
* = called active by the depositor; i = inactive; ? = inconclusive; . = no result shown. The list is not random: actives were taken first. Their share in the collection is about 8.9%.

SMILES	bCat nuc transl	Dynein cargo inh	MT stabilizer	Lmaj promast	HSV augment	Lmaj promast 1uM
CCOC(=O)C1(CCCc2ccccc2)CCN(C(=O)c2ccoc2)CC1	1.3	-0.476	3.2	30.0	i	.
O=C(Nc1ccc(CN2CCOCC2)cc1)c1cccs1	.	-0.276	4.6	96.1*	i	-10.6
CN(Cc1ccccc1)S(=O)(=O)c1ccc2c(c1)NC(=O)CC(=O)N2	0.0	2.34	5.4	6.3	i	.
CCC(=O)Nc1nnc(SCC(=O)NCCc2ccc(OC)c(OC)c2)s1	-6.0	-0.611	3.9	8.4	i	.
CC1Cc2ccccc2N1C(=S)Nc1ccc(S(N)(=O)=O)cc1 (stereo unspecified)	0.2	-0.361	1.4	80.2*	i	-21.8
Cc1ccc2c(c1)-c1cc(C)nn1C(c1ccc3c(c1)OCO3)N2 (stereo unspecified)	0.0	-0.712	2.7	97.6*	.	94.8*
CN(C)CCCN1c2ccccc2CCc2ccc(Cl)cc21	.	0.846	3.1	98.8*	i	19.7
N#Cc1c2c(c[nH]c1=O)CCN2Cc1ccccc1	-2.2	0.753	4.2	-1.7	i	.
Nc1nonc1C(=O)N/N=C/c1cccc([N+](=O)[O-])c1	0.6	0.252	1.7	54.1*	i	1.2
CC1CCCC(C)N1C(=O)COc1ccc(C(=O)Nc2ccccc2N2CCOCC2)cc1 (stereo unspecified)	-1.0	-0.653	3.1	10.0	i	.
C=C(C)COc1ccc(-c2[nH]ncc2Oc2ccc(OC)cc2)c(O)c1	0.8	-0.473	.	.	i	.
Cn1nc(-c2ccc(Cl)cc2)nc2c(=O)n(C)c(=O)nc1-2	-0.7	-2.98	15.4*	50.3*	i	80.6*
C1=Nc2ccccc2CN1c1ccccc1	1.2	0.576	1.4	85.1*	i	-8.2
O=c1sc(Nc2ccccc2)nc2ccsc12	-1.2	-1.05	1.3	100.0*	i	-16.4
Cc1cccc(COCC(CC(C)C)N2CCN(C(=O)c3ccc(C(C)(C)C)cc3)CCC2=O)c1 (stereo unspecified)	.	0.738	1.9	57.5*	i	-8.2
COc1ccc(OC2C(=O)N(Cc3ccc(F)cc3)C2c2ccc(OC)c(OC)c2)cc1 (stereo unspecified)	-0.4	0.434	3.0	5.5	i	.
O=[N+]([O-])c1cc(S(=O)(=O)Nc2ccccc2)ccc1-n1nnc2ccccc21	1.7	-1.42	3.5	65.9*	i	-13.3
CN(c1ccccc1)c1nc(-n2ccnc2)nc(-n2ccnc2)n1	.	-0.427	1.1	6.3	.	.
CCC(C)NCCOCCOc1ccc(C)cc1OC (stereo unspecified)	-2.3	0.994	2.8	40.5	i	.
CCC(C)Nc1nc2c(c(=O)n(C)c(=O)n2C)n1Cc1cccc(C)c1 (stereo unspecified)	0.3	-0.574	3.0	83.2*	i	-7.3
Cc1cc2c(c(/C=C/C(=O)c3ccccc3)c1)OC1(C=C2)Oc2ccccc2C(=O)N1C (stereo unspecified)	-5.2	-1.02	9.7	97.7*	i	25.3
Cc1cc(OCCN2CCCCC2)nc2ccccc12	.	-0.364	2.8	89.0*	i	-2.4
Cc1n[nH]c(C)c1CNCc1c(C(=O)N2CCCCCCC2)nc2ccc(Cl)cn12	0.3	-0.338	.	.	i	.
COc1ccc(O[C@H]2C=C[C@@H](c3ccccc3)O[C@@H]2CO/N=C(\C)CCN2CCCCc3nc(C)c(C)cc32)cc1	0.2	-0.589	2.5	84.0*	.	16.1
FC(F)(F)c1nnc(-c2ccccc2)nc1Sc1ccccc1	.	0.18	0.8	51.9*	i	39.4
SMILES	bCat nuc transl	Dynein cargo inh	MT stabilizer	Lmaj promast	HSV augment	Lmaj promast 1uM
Oc1ccccc1-c1nc(/C=C/c2ccccc2)nn1-c1ccccc1	-1.6	0.192	3.7	98.2*	i	6.5
COCCCN1C(=O)C(O)=C(C(=O)c2ccc(C)o2)C1c1cccc(Br)c1 (stereo unspecified)	0.1	0.000362	3.5	-1.1	i	.
CC(C)(C)C1CCc2c(C(=O)NNC(=O)/C=C/C(=O)O)csc2C1 (stereo unspecified)	8.9	-0.165	1.3	-5.5	i	.
C/C(=N\O)C(=O)C(CN1CCCCC1)CN1CCCCC1	.	-2.09	3.3	78.3*	i	1.7
O=C(Nc1cccc(S(=O)(=O)N2CCCCC2)c1)c1ccc2ccccc2n1	1.7	-1.08	3.1	10.0	i	.
O=C(N/N=C/c1ccccc1)c1ccc(OCc2ccccc2)cc1	0.3	-0.782	3.8	-1.1	i	.
CCN(CCCNC(=O)C1CCC(=O)N1Cc1ccccc1Cl)c1cccc(C)c1 (stereo unspecified)	.	-0.927	0.4	13.4	i	.
CCCn1c(-c2ccc(OC)cc2)nc2ccccc21	0.5	-0.381	1.5	96.2*	i	12.4
O=C(COC(=O)c1cc(=O)[nH]c2ccccc12)NC(=O)NC1CCCCC1	-8.5	0.327	1.6	-5.9	i	.
Cc1oc(-c2ccc(-c3ccccc3)cc2)nc1CN(C)C1CCOC1 (stereo unspecified)	1.7	-0.967	5.1	18.4	i	.
CC1(C)CC2(CC(c3ccccc3F)c3cc(Cl)c(O)cc3O2)NC(=S)N1 (stereo unspecified)	-1.1	0.0363	2.2	83.2*	i	-14.3
c1ccc(CNc2ncnc3ccccc23)cc1	-2.0	-1.18	3.8	31.9	i	.
Cc1cccc(C(=O)N2CCc3cc(-c4nc(NC(=O)Cn5nnc6ccccc6c5=O)sc4C)ccc32)c1	.	-0.383	3.3	8.0	i	.
CCNc1ccc(C(=O)OCC)cc1NC(=O)c1cccc(S(=O)(=O)N2CCOCC2)c1	-1.7	-0.217	5.7	4.6	i	.
CC1Cc2ccccc2N1C(=O)CSc1nnc(Cc2ccccc2)n1CCc1ccccc1 (stereo unspecified)	-3.1	-0.213	2.0	50.8*	.	3.6
COc1ccc(C(=O)Nc2ccc3c(c2)C(=O)c2ccccc2C3=O)cc1OC	-0.6	0.63	6.0	-7.3	i	.
CN(C)c1ccc(NC(=O)CSc2nc3c(c(=O)[nH]2)CCCC3)cc1	-0.9	-0.0514	1.9	-2.3	i	.
Cc1nc([N+](=O)[O-])nn1C12CC3CC(CC(Cl)(C3)C1)C2	-1.5	0.6	2.8	88.5*	i	53.1*
O=c1cc(N2CCCCC2)nc2n1CCCS2	2.8	-0.289	5.9	71.3*	i	-3.2
COc1ccc(-c2ccc3nnc(SCC(N)=O)n3n2)cc1	-0.1	0.0473	3.7	-5.3	i	.
Cc1ccc(-c2cc(-c3n[nH]c(=S)o3)c3ccccc3n2)cc1	-1.3	0.528	1.9	55.9*	i	-10.1
O=C(NCc1ccc2c(c1)OCO2)c1ccco1	0.3	2.11	2.0	-5.1	i	.
CC(C)(C)c1cc(C(C)(C)C)cc(S(=O)(=O)CCc2ccccn2)c1	.	-0.512	4.3	60.0*	i	-0.4
S=c1[nH]c(-c2ccccc2)cs1	-3.4	0.965	6.5	77.3*	i	-9.3
C=CCOc1ccc2ccccc2c1/C=N/O	.	-0.556	1.0	51.1*	i	0.7
COc1cc2c(cc1NC(=S)NC(=O)c1c(OC)cccc1OC)oc1ccccc12	-0.3	0.9	2.5	87.9*	i	45.9
O=C1OC(c2ccccc2)=C/C1=C\N1CCOCC1	2.7	-1.06	3.3	-2.3	i	.
CCOC(=O)C(Cc1ccc(NC(=O)/C(=C/c2ccccc2)NC(=O)c2ccccc2)cc1)N1C(=O)c2ccccc2C1=O (stereo unspecified)	1.7	-0.617	1.1	-5.0	i	.
